Source: PubChem BioAssay
This is a sample that favours compounds with a hit; in the whole collection about 3.8% have one here.
SIRT5 block = blocks human SIRT5 desuccinylation of peptide; Purified SirT5, succinyl-peptide AMC, trypsin-coupled fluorescence; inhibition, % at 15 µM; hit rate 1.1% among 330,000; in the data active means inhibition above about 15%; inconclusive means no clear call, values can overlap the other calls
Target sequence (Q9NXA8 whole entry, looked up): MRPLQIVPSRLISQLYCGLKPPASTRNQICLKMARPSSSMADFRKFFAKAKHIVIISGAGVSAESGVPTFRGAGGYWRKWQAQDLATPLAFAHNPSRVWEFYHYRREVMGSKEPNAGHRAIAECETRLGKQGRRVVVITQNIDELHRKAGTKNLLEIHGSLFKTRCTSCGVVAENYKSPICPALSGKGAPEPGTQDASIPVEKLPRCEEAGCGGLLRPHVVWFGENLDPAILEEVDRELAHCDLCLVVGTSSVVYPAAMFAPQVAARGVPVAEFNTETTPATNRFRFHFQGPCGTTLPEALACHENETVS
ARNT TACC3 PPI = disrupts binding between human ARNT and TACC3. AlphaScreen His-ARNT PAS-B/GST-TACC3 binding, luminescence; TACC3 fragment carries E629A point mutation. inhibition, % at 9.99 µM. hit rate 0.66% among 390,000. AID 623870;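 active means mean inhibition of replicates at least 50% and at least half of replicates each reaching 50%; inconclusive means half or more replicates reach 50% but mean below 50%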;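 further: 0% = complete ARNT plus TACC3 wells and 100% = ARNT alone without TACC3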
DENV2 CPE = inhibitors of DENV2 cytopathic effect. DENV2-infected cells, cytopathic effect rescue, plate reader. CPE inhibition, % at 9.99 µM. hit rate 1.7% among 350,000. AID 651640; in the data active means CPE inhibition above about 20%, passing the limit was not always enough; inconclusive means no clear call, values can overlap the other calls; tested in BHK-21 cells;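 further: 0% = median of neutral control wells and 100% = median of positive control wells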
XiGFP reactiv = reactivates the inactive X chromosome in mouse fibroblasts | hit rate 0.055% among 360,000 | activation, % at 7.58 µM | XiGFP mouse fibroblasts, % GFP-positive cells imaging, 3 d; cells co-treated with 5-aza-dC sensitizer; scaled so ellipticine positive control = 100% | AID 743238;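 active means mean normalized replicate activation at least 10% and every replicate at or above 10%; inconclusive means only one of the two criteria met; inactive means mean below 10% and not all replicates reach 10%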;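 further: 0% = median of on-plate neutral control wells and 100% = ellipticine 6 µM median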
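Material: SV40-immortalized XiGFP fibroblast cells, line 68-5-11 | Buffer or medium: DMEM containing 5-aza-dC | Dosing: One concentration, pinned | Times: 3 d treatment, 15 min room-temperature fixation | Controls: Ellipticine 6 µM positive control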
FGF22 binding = binders of recombinant human FGF22 by thermal shift. Q9HCT0. SYPRO orange fluorescence; percent of sucrose octasulfate shift, DMSO zero. activity (Tm shift, normalised), % at 9.99 µM. hit rate 1.5% among 340,000. AID 651658;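 active means mean Tm shift, scaled 0 neutral to 100 positive control, at about 1.3% or above, every replicate too, limit read from the data; inconclusive means no clear call, values can overlap the other calls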
Target sequence (Q9HCT0 whole entry, looked up): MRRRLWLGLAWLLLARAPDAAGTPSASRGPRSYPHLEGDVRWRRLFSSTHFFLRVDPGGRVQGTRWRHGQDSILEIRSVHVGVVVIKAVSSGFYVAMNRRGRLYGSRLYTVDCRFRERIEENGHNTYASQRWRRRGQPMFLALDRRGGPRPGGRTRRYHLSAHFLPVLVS
FN deposit inh = fibronectin deposition inhibition; AH1F fibroblasts, Alexa488-fibronectin deposition fluorescence, overnight; inhibition, % at 12.6 µM; hit rate 0.086% among 350,000;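 active means mean inhibition across replicates of 30% or more, regardless of how many single replicates reach that level; inconclusive means mean under 30% yet at least half of replicates reach 30%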;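 further: positive control wells lacked labelled fibronectin entirely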
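Material: AH1F fibroblast monolayer depositing Alexa488-labelled fibronectin into matrix | Input: 10000 AH1F cells/well | Medium: DMEM plus 2% serum, read in PBS | Reagent: Alexa488-fibronectin, 24 nM final in well | Compound dosing: One dose per compound, pinned | Schedule: 1 h adhesion, overnight exposure | Measured by: Fluorescence at 485 nm excitation, 525 nm emission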
Starred values were filed as active, the others as inactive; ? = inconclusive; / = no result given; ! = a repeat was not active.

SMILES	SIRT5 block	ARNT TACC3 PPI	DENV2 CPE	XiGFP reactiv	FGF22 binding	FN deposit inh
CCCN(C)C[C@@H]1OCCCC[C@H](C)Oc2ccc(NC(=O)Cc3ccccc3)cc2C(=O)N([C@@H](C)CO)C[C@@H]1C	0	5	35*	0	0	/
O=C(C1CCCCC1)N1CC2(C1)[C@@H](c1ccccc1)[C@H](CO)N2C(=O)c1cccnc1	-1	/	-11	0	0	2
C[C@H]1CN([C@@H](C)CO)C(=O)Cc2cc(NC(=O)Nc3ccc(F)cc3)ccc2O[C@@H]1CN(C)S(=O)(=O)c1cccs1	-2	5	-3	0	0	11
COc1ccccc1N(CC(=O)N/N=C/c1c(O)ccc2ccccc12)S(C)(=O)=O	/	83*	/	0	/	4
Cc1cccc(S(=O)(=O)N(C)C[C@@H]2OCc3ccccc3-c3c(n(C)c4ccccc34)C(=O)N([C@H](C)CO)C[C@@H]2C)c1	20*	19	-6	0	0	10
O=C(C[C@H]1CC[C@@H]2[C@H](COC[C@H](O)CN2C(=O)Nc2ccc(Cl)cc2)O1)NCC1CC1	1	10	-1	0	0	-11
CN(C)CC(=O)N[C@H]1CC[C@H](CCn2cc(C3CCCCC3)nn2)O[C@H]1CO	0	-6	41*	0	0	3
CCNC(=O)C[C@H]1CC[C@H]2[C@@H](COC[C@@H](O)CN2C(=O)Nc2ccc(C(F)(F)F)cc2)O1	64*	/	-2	0	0	-1
O=C(/C=C/[C@H]1O[C@@H](n2ccc(=O)[nH]c2=O)[C@H](O)[C@@H]1O)NCc1cccs1	10	/	23*	0	0	-2
COc1ccc2c3c(n(C)c2c1)[C@H](CO)N(C(=O)c1ccc(F)cc1)CC31CN(C(=O)c2ccc(F)cc2)C1	3	/	-1	0	0	/
Cc1ccc(S(=O)(=O)N2CCCOC2CNC(=O)C(=O)NCCCn2ccnc2)cc1 (configuration not stated)	-1	78*	-5	0	0	-7
CCCn1c(SCC(=O)Nc2ccc3c(c2)OCO3)nc2c1c(=O)n(C)c(=O)n2C	25*	1	/	/	/	9
COc1cccc(C(=O)Nc2ccc3c(c2)C(=O)N(C)C[C@H](OC)[C@H](C)CN(C(=O)C2CCCC2)[C@@H](C)CO3)c1	1	/	38*	0	0	6
COc1cc(OC)cc(C(=O)NCC(=O)OCC(=O)N2c3ccccc3NC(=O)C2(C)C)c1	1	-5	-3	0	44*	/
N#C[C@@H]1[C@@H](c2ccccc2-c2ccc(F)cc2)[C@H](CO)N1c1ncc(-c2ccccc2)s1	4	/	76*	0	0	10
C[C@@H]1CN([C@@H](C)CO)S(=O)(=O)c2ccc(C#CC3CC3)cc2O[C@H]1CN(C)CC1CCCC1	/	-3	-3	-1	0	/
C[C@@H]1CN([C@H](C)CO)C(=O)c2cc(C#CC3(O)CCCC3)cnc2O[C@@H]1CN(C)Cc1ccccc1	1	4	-4	0	1	/
O=C(NCCCN1CCOCC1)C(=O)N/N=C/c1ccccc1Cl	2	-3	8	0	0	-23
CCCNC(=O)[C@@H]1[C@@H](CO)[C@@H]2Cn3c(ccc(-c4ccc(OC)cc4)c3=O)[C@H]1N2CC	-42	/	5	1	/	/
Cc1ccc(S(=O)(=O)Nc2cc(Cl)c(O)c3ncccc23)cc1	2	48*	4	2	0	/
COc1ccc(Cl)cc1C(=O)OCC(=O)c1c(N)n(C)c(=O)n(C)c1=O	-2	/	-3	0	0	5
CN(C)c1ccc(C(=S)N2CCNCC2)cc1	/	-2	/	0	/	-18
Cc1ccc(S(=O)(=O)N(C)C[C@@H]2OCc3ccccc3-c3c(n(C)c4ccccc34)C(=O)N([C@H](C)CO)C[C@@H]2C)cc1	18*!	/	-5	0	0	-4
O=C(C[C@H]1C=C[C@H](NC(=O)CN2CCOCC2)[C@H](CO)O1)NC1CCCCC1	2	-12	4	0	0	-7
COc1ccc2c3c([nH]c2c1)[C@H](CO)N(S(C)(=O)=O)CC31CN(C(=O)Nc2ccccc2)C1	-1	/	3	1	0	/
SMILES	SIRT5 block	ARNT TACC3 PPI	DENV2 CPE	XiGFP reactiv	FGF22 binding	FN deposit inh
Cn1nnnc1SCC(=O)c1c(N)n(C)c(=O)n(C)c1=O	/	-1	/	/	/	/
C[C@@H]1CCCCO[C@@H](CN(C)C(=O)c2ccncc2)[C@H](C)CN([C@H](C)CO)C(=O)c2cc(NS(=O)(=O)c3ccc(Cl)cc3)ccc2O1	0	-9	-3	0	0	13
CCCCNC(=O)C1(C)CCN1C(=O)c1ccccc1Br (configuration not stated)	-22	/	?	0	0	0
O=C(N/N=C/c1ccc(OCc2cnc(Cl)s2)cc1)c1ccncc1	1	-10	/	0	43*	-10
CO[C@H]1CN(C)C(=O)c2ccc(NC(=O)CC(F)(F)F)cc2OC[C@@H](C)N(C(=O)c2ccccc2F)C[C@H]1C	/	/	62*	0	0	/
Cc1cn2c(N)c(C=C3C=C(Cl)C(=O)C(Cl)=C3)c(=O)nc2s1	20*	3	16	0	0	12
CC(=O)Nc1ccc2c(c1)C(=O)N(C)[C@@H]1CC[C@@H](CC(=O)NC3CCCCC3)O[C@@H]1CO2	/	-27	-3	0	0	-22
COc1ccc(S(=O)(=O)N(C)C[C@H]2OCCCC[C@@H](C)Oc3ccc(NC(=O)CCC(F)(F)F)cc3C(=O)N([C@H](C)CO)C[C@H]2C)cc1	10	8	-3	0	1	/
CCC(=O)N1[C@H](CO)[C@@H](c2ccccc2)C12CN(CCC(F)(F)F)C2	15*	/	3	0	0	/
CCOC(=O)C1(Cc2ccccc2)CCCN(C2CCN(C(C)=O)CC2)C1 (configuration not stated)	23*	1	6	0	/	6
C[C@@H]1CN([C@@H](C)CO)C(=O)c2cc(Br)cnc2O[C@H]1CN(C)Cc1ccncc1	0	-8	-14	0	0	-5
NCC(O)CN(c1ccccc1)c1ccccc1 (configuration not stated)	38*	-3	-2	0	/	10
C=CC[C@@H](CC(=O)N[C@H](CO)Cc1ccccc1)C(=O)N[C@@H](COC(=O)[C@@H](CC=C)CC(=O)OC(C)(C)C)Cc1ccccc1	18*	-5	0	0	1	-13
